Assay results pooled from the literature.
Protocols differ between the studies behind these lines.

| Compound | test | test system | conditions | quantity | result |
| --- | --- | --- | --- | --- | --- |
| CS(=O)(=O)CCC#N |  | human, plasma | oral, 1000 mg, single dose, fasted | MRT | 32.5 h |
| CCc1cc(C(=O)NC)c2nccc(N3CCc4c(cc(Cn5ccnc5)cc4-c4cn(C)nc4C(F)(F)F)C3=O)c2c1 |  | male CD-1 mouse, plasma | intravenous, 3 mg/kg | half-life | 48 min |
| CC[C@H](C)[C@@H]1NC(=O)[C@@](C)(NC(=O)[C@H](CCCNC(=N)N)NC(=O)[C@H](CC(C)C)NC(=O)[C@@H](NC(=O)[C@H](CCC(N)=O)NC(=O)[C@H](CC(C)C)NC(C)=O)[C@@H](C)O)CCCC=CCCC[C@@](C)(C(=O)N[C@@H](CC(C)C)C(=O)N[C@@H](Cc2ccc3ccccc3c2)C(N)=O)NC(=O)[C@H](CCCNC(=N)N)NC(=O)[C@H](CCC(N)=O)NC1=O |  | male BALB/c mouse, plasma | intraperitoneal, 5 mg/kg | half-life | 185 min |
| O=c1nc(N2CCN(CC3CCCCC3)CC2)sc2c([N+](=O)[O-])cc(C(F)(F)F)cc12 |  | CD-1 mouse, plasma | intravenous, 10 mg/kg, 8 h | concentration | 44.4 ng/mL |
| CCc1ccc(Cc2cc([C@@H]3O[C@H](CO)[C@@H](O)[C@H](O)[C@H]3O)cc3c2CCC3)cc1 |  | male C57BL/6 mouse, plasma | oral, 0.3 mg/kg | half-life | 186 min |
| COc1cc(/C=C/c2ccc(O)cc2)cc(OC)c1 | HPLC |  |  | chromatographic logP | > 3.14 |
| O=S(=O)(c1ccc(-c2ccc3nccc(Nc4ccncn4)c3c2)cc1)N1CCOCC1 |  | female BALB/c mouse, plasma | intraperitoneal, 10 mg/kg, 4.8 min | concentration | 2340 ng/mL |
| CC(C)Oc1cccc(-c2cnc(N3CCC(C(N)=O)CC3)s2)c1 |  | male Swiss mouse, plasma | oral, 30 mg/kg, 0 h, single dose | concentration | 0 nM |
| CC(C)(O)c1ccccc1-c1ccc2[nH]c(/C=C/c3ccc(C(F)(F)F)cc3)nc2c1 |  | male human, plasma | oral, 50 mg, single dose, fasted, healthy volunteers | MRT | 99.5 h |
| O=c1c(O)c(-c2ccc(O)c(O)c2)oc2cc(O)cc(O)c12 |  | human, plasma | oral, 500 mg, single dose, fasted, healthy volunteers | MRT(0-t) | 6.84 h |
| COc1cccc(/C=C/c2ccc(O)cc2)c1 | HPLC |  |  | chromatographic logP | > 3.14 |
| CC(C)CN(C[C@@H](O)[C@H](Cc1ccccc1)NC(=O)O[C@H]1CO[C@H]2OCC[C@H]21)S(=O)(=O)c1ccc(N)cc1 |  | BALB/c mouse, plasma | intravenous, 25 mg/kg, 6 h | concentration | 119 ng/mL |
| COc1cc(O)cc(/C=C/c2ccccc2)c1 | HPLC |  |  | chromatographic logP | > 3.14 |
| c1ccc(-c2nc(N3CCC(c4ccccn4)C3)c3ccccc3n2)nc1 (stereo not drawn) |  | female BALB/c mouse, plasma | oral, 50 mg/kg, 8 h | concentration | 19.6 ng/mL |
| Nc1ccc(-c2ccc3ncc(-c4noc(C(F)(F)F)n4)cc3c2)cc1 | metabolic stability | beagle dog, liver microsomes | 1 µM | scaled CLint | 115 mL/min/kg |
| CC(C)(Nc1nc(-c2ccccn2)nc2ccccc12)c1ccccn1 |  | female BALB/c mouse, plasma | oral, 50 mg/kg, 8 h | concentration | 5860 ng/mL |
| Cc1ccc(C(CC(=O)c2ccc(Oc3ccccc3)c(O)c2)C(N)=O)cc1 (stereo not drawn) | HPLC |  |  | chromatographic logP | 4.06 |
| N#CN1C[C@H](n2nc(-c3ccc(Oc4ccc(Cl)cn4)cc3)c(C(N)=O)c2N)CCC12CC2 |  | human, plasma | oral, 600 mg, fed | MRT | 33 h |
| O=C1NN=C(N=Cc2ccccc2O)C1=NNn1c(-c2ccccc2)nc2ccccc2c1=O |  |  |  | logP | 3.68 |
| c1cnc2ccc(Nc3nc(NC4CC4)c4nc[nH]c4n3)cc2c1 |  | human, plasma | oral, 800 mg/m², patients | MRT(0-t) | 9.6 h |
| CC1=NN(CNc2ccccc2)C(=O)C1=NNn1c(-c2ccccc2)nc2ccccc2c1=O |  |  |  | logP | 4.49 |
| O=C(O)C1CCN(c2ncc(-c3ccc4c(c3)OCCCO4)s2)CC1 |  | male Swiss mouse, plasma | oral, 30 mg/kg, 15 min, single dose | concentration | 15000 ng/mL |
| CC1=NN(CNc2ccccn2)C(=O)C1=NNn1c(-c2ccccc2)nc2ccccc2c1=O |  |  |  | logP | 3.87 |
| CC(C)(C)c1ccc(O)c(CN(Cc2cc(C(C)(C)C)ccc2O)C2CCC(NC(N)=O)CC2)c1 (stereo not drawn) |  | male C57BL/6 mouse, plasma | intraperitoneal, 10 mg/kg, single dose | half-life | 149 min |
